Laboratory results from ChEMBL document CHEMBL1125917, “Synthesis of halogen-substituted 1,5-benzothiazepine derivatives and their vasodilating and hypotensive activities” (1991).

How the values were obtained:
Canis familiaris [1] = assay: Antihypertensive activity by the increase in the vertebral blood flow in anesthetized dogs expressed as duration of half of the maximum change in blood flow.; type: functional, Canis lupus familiaris
Summary of the method: (§1)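 Anesthetized dogs; compounds given intraarterially. Vertebral blood flow recorded, and a dose-response curve built from peak responses. Potency given as ratio to diltiazem, calculated from the dose-response curves. Half duration is the time, in minutes, that blood flow stays at one-half of the maximum change.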

Canis familiaris [2] = species on record: Canis familiaris; assay: Antihypertensive activity expressed as the ratio of the potency evaluated by increased vertebral blood flow (VBF) to that of diltiazem.; type: functional, Canis lupus familiaris; summary of the method: as §1
Cavia porcellus = species on record: Cavia porcellus; assay: Increase in the coronary blood flow (CBF) was determined in isolated guinea pig heart at a dose of 100 ug/heart; type: functional
Summary of the method: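 Hartley guinea pig hearts perfused by the Langendorff method with modified Locke-Ringer solution containing defibrinated rabbit blood, at 40 cm H2O and 29 ± 1 °C. Compounds in saline injected into the aortic cannula at 3, 10, 30 or 100 μg/heart. Coronary flow measured by drop counter; graded by the lowest dose giving an increase of at least 0.5 mL/min.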

Rattus norvegicus [3] = assay: Change in blood pressure in spontaneously hypertensive rats 1 hr following 30 mg/kg p.o.; type: functional; details: route oral
Summary of the method: (§2)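 Male spontaneously hypertensive rats, fasted 20 h. Compounds dissolved in deionized water and given orally (30 mg/kg; some at 100 mg/kg). Blood pressure measured by tail-cuff in conscious animals. Change (mmHg) taken from the predosing value at 1 and 4 h, or 1 and 5 h, after dosing. N = 3-6.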

Rattus norvegicus [4] = assay: Hypotensive activity in SHR (spontaneously hypertensive rats) expressed as change in blood pressure(mmHg) after 4 hr dosing at a concentration of 30 mg/kg; type: functional; summary of the method: as §2

CCN(C)CCN1C(=O)C(OC(C)=O)C(c2ccc(OC)cc2)Sc2cc(Cl)ccc21 (stereo in doubt; 2o)
Half duration (Canis familiaris [1]): 60 min
Potency ratio (Canis familiaris [2]): 0.74

Cc1ccc(C2Sc3cc(Cl)ccc3N(CCN(C)C)C(=O)C2O)cc1 (centres undefined)
Half duration (Canis familiaris [1]): 31 min
Potency ratio (Canis familiaris [2]): 0.52

COc1ccc(C2Sc3cc(Cl)ccc3N(CCN(C)C)C(=O)C2O)cc1 (single isomer, unassigned; (+))
Half duration (Canis familiaris [1]): 46 min
Potency ratio (Canis familiaris [2]): 0.94
Increase in CBF (Cavia porcellus): >0.5 mL/min
Change in blood pressure (Rattus norvegicus [3]; 30 mg/kg): -13.3 delta mmHg
Change in blood pressure (Rattus norvegicus [4]; 30 mg/kg): -51.7 delta mmHg

COc1ccc(C2Sc3c(Cl)cccc3N(CCN(C)C)C(=O)C2OC(C)=O)cc1.Cl (single isomer, unassigned; (-))
Half duration (Canis familiaris [1]): 22 min
Potency ratio (Canis familiaris [2]): 0.06
Increase in CBF (Cavia porcellus): <0.5 mL/min

CCCC(=O)OC1C(=O)N(CCN(C)C)c2ccc(Cl)cc2SC1c1ccc(OC)cc1 (single isomer, unassigned; (+))
Half duration (Canis familiaris [1]): 41 min
Potency ratio (Canis familiaris [2]): 0.8
Change in blood pressure (Rattus norvegicus [3]): -30 delta mmHg
Change in blood pressure (Rattus norvegicus [4]): -28 delta mmHg

COc1ccc(C2Sc3c(ccc(Cl)c3Cl)N(CCN(C)C)C(=O)C2OC(C)=O)cc1.Cl (centres undefined)
Half duration (Canis familiaris [1]): 156 min
Potency ratio (Canis familiaris [2]): 0.35
Increase in CBF (Cavia porcellus): >0.5 mL/min

COc1ccc(C2Sc3c(Cl)cccc3N(CCN(C)C)C(=O)C2OC(C)=O)cc1.Cl (single isomer, unassigned; (+))
Half duration (Canis familiaris [1]): 74 min
Potency ratio (Canis familiaris [2]): 0.83
Change in blood pressure (Rattus norvegicus [3]): -73.7 delta mmHg
Change in blood pressure (Rattus norvegicus [4]): -54.3 delta mmHg

COc1ccc(C2Sc3cc(Cl)ccc3N(CCN(C)C)C(=O)C2O)cc1.Cl (centres undefined)
Half duration (Canis familiaris [1]): 39 min
Potency ratio (Canis familiaris [2]): 0.76
Increase in CBF (Cavia porcellus): >0.5 mL/min

CC(=O)OC1C(=O)N(CCN(C)C)c2ccc(Cl)cc2SC1c1ccc(C)cc1 (centres undefined)
Half duration (Canis familiaris [1]): 61 min
Potency ratio (Canis familiaris [2]): 0.37

COc1ccc(C2Sc3cc(Cl)c(Cl)cc3N(CCN(C)C)C(=O)C2O)cc1.Cl (centres undefined)
Half duration (Canis familiaris [1]): 36 min
Potency ratio (Canis familiaris [2]): 0.29
Increase in CBF (Cavia porcellus): >0.5 mL/min

COc1ccc(C2Sc3c(F)cccc3N(CCN(C)C)C(=O)C2OC(C)=O)cc1.Cl (centres undefined)
Half duration (Canis familiaris [1]): 43 min
Potency ratio (Canis familiaris [2]): 0.34
Increase in CBF (Cavia porcellus): >0.5 mL/min
Change in blood pressure (Rattus norvegicus [3]): -39 delta mmHg
Change in blood pressure (Rattus norvegicus [4]): -60.3 delta mmHg

COc1ccc(C2Sc3cc(Cl)ccc3N(CCN(C)C)C(=O)C2OC(=O)c2ccc(C)cc2)cc1 (centres undefined)
Half duration (Canis familiaris [1]): 140 min
Potency ratio (Canis familiaris [2]): 0.33

C=CCN(C)CCN1C(=O)C(O)C(c2ccc(OC)cc2)Sc2cc(Cl)ccc21 (single isomer, unassigned; (+))
Half duration (Canis familiaris [1]): 34 min
Potency ratio (Canis familiaris [2]): 0.23

Cc1ccc(C2Sc3cc(Cl)ccc3N(CCN(C)C)C(=O)C2OC(=O)c2ccc([N+](=O)[O-])cc2)cc1 (centres undefined)
Half duration (Canis familiaris [1]): 84 min
Potency ratio (Canis familiaris [2]): 0.08

COc1ccc(C2Sc3cc(Cl)ccc3N(CCN(C)C)C(=O)C2OC(=O)c2ccc([N+](=O)[O-])cc2Cl)cc1 (single isomer, unassigned; (+))
Half duration (Canis familiaris [1]): 118 min
Potency ratio (Canis familiaris [2]): 0.08
Increase in CBF (Cavia porcellus): >0.5 mL/min

C#CCN(C)CCN1C(=O)C(O)C(c2ccc(OC)cc2)Sc2cc(Cl)ccc21 (centres undefined)
Half duration (Canis familiaris [1]): 28 min
Potency ratio (Canis familiaris [2]): 0.06

COc1ccc(C2Sc3ccc(Cl)cc3N(CCN(C)C)C(=O)C2O)cc1 (single isomer, unassigned; (+))
Half duration (Canis familiaris [1]): 24 min
Potency ratio (Canis familiaris [2]): 0.17
Increase in CBF (Cavia porcellus): <0.5 mL/min

COc1ccc(C2Sc3ccc(Cl)cc3N(CCN(C)C)C(=O)C2OC(C)=O)cc1.Cl (stereo in doubt; (-)-2ll)
Half duration (Canis familiaris [1]): 12 min
Potency ratio (Canis familiaris [2]): 0.03
Increase in CBF (Cavia porcellus): <0.5 mL/min

CCN(CC)CCN1C(=O)C(OC(C)=O)C(c2ccc(OC)cc2)Sc2cc(Cl)ccc21 (centres undefined)
Half duration (Canis familiaris [1]): 48 min
Potency ratio (Canis familiaris [2]): 0.55
Increase in CBF (Cavia porcellus): >0.5 mL/min

CCCN(C)CCN1C(=O)C(O)C(c2ccc(OC)cc2)Sc2cc(Cl)ccc21 (centres undefined)
Half duration (Canis familiaris [1]): 35 min
Potency ratio (Canis familiaris [2]): 0.24
Increase in CBF (Cavia porcellus): >0.5 mL/min
Change in blood pressure (Rattus norvegicus [3]): -20 delta mmHg
Change in blood pressure (Rattus norvegicus [4]): -27.3 delta mmHg

CCCCC(=O)OC1C(=O)N(CCN(C)C)c2ccc(Cl)cc2SC1c1ccc(OC)cc1 (single isomer, unassigned; (+))
Half duration (Canis familiaris [1]): 42 min
Potency ratio (Canis familiaris [2]): 0.67
Change in blood pressure (Rattus norvegicus [3]): -46 delta mmHg
Change in blood pressure (Rattus norvegicus [4]): -39 delta mmHg

CCN(CC)CCN1C(=O)C(O)C(c2ccc(OC)cc2)Sc2cc(Cl)ccc21 (single isomer, unassigned; (+))
Half duration (Canis familiaris [1]): 31 min
Potency ratio (Canis familiaris [2]): 0.32
Increase in CBF (Cavia porcellus): >0.5 mL/min

COc1ccc(C2Sc3cc(Cl)ccc3N(CCN(C)C)C(=O)C2OC(C)=O)cc1.Cl (single isomer, unassigned; (+))
Potency ratio (Canis familiaris [2]): 1.7
Change in blood pressure (Rattus norvegicus [3]; 30 mg/kg): -86 delta mmHg
Change in blood pressure (Rattus norvegicus [4]; 30 mg/kg): -68 delta mmHg

COc1ccc(C2Sc3cc(F)ccc3N(CCN(C)C)C(=O)C2O)cc1.Cl (centres undefined)
Half duration (Canis familiaris [1]): 40 min
Potency ratio (Canis familiaris [2]): 0.37
Increase in CBF (Cavia porcellus): >0.5 mL/min

CCOC(=O)OC1C(=O)N(CCN(C)C)c2ccc(F)cc2SC1c1ccc(OC)cc1 (centres undefined)
Half duration (Canis familiaris [1]): 33 min
Potency ratio (Canis familiaris [2]): 0.16
Increase in CBF (Cavia porcellus): >0.5 mL/min

CCN(C)CCN1C(=O)C(OC)C(c2ccc(OC)cc2)Sc2cc(Cl)ccc21 (single isomer, unassigned; (+))
Half duration (Canis familiaris [1]): 41 min
Potency ratio (Canis familiaris [2]): 0.5

Cc1ccc(C2Sc3cc(Cl)ccc3N(CCN(C)C)C(=O)C2OC(=O)c2ccc(Cl)cc2[N+](=O)[O-])cc1 (centres undefined)
Half duration (Canis familiaris [1]): 140 min
Potency ratio (Canis familiaris [2]): 0.02

COc1ccc(C2Sc3cccc(Cl)c3N(CCN(C)C)C(=O)C2OC(C)=O)cc1.Cl (centres undefined)
Half duration (Canis familiaris [1]): 53 min
Potency ratio (Canis familiaris [2]): 0.62
Increase in CBF (Cavia porcellus): >0.5 mL/min
Change in blood pressure (Rattus norvegicus [3]): -22 delta mmHg
Change in blood pressure (Rattus norvegicus [4]): -13.7 delta mmHg

COc1ccc(C2Sc3c(F)cccc3N(CCN(C)C)C(=O)C2O)cc1.Cl (centres undefined)
Half duration (Canis familiaris [1]): 33 min
Potency ratio (Canis familiaris [2]): 0.14
Increase in CBF (Cavia porcellus): >0.5 mL/min

COc1ccc(C2Sc3cc(F)ccc3N(CCN(C)C)C(=O)C2OC(=O)c2ccc(C)cc2)cc1 (centres undefined)
Half duration (Canis familiaris [1]): 62 min
Potency ratio (Canis familiaris [2]): 0.26

COc1ccc(C2Sc3c(Cl)cccc3N(CCN(C)C)C(=O)C2O)cc1 (single isomer, unassigned; (-))
Half duration (Canis familiaris [1]): 21 min
Potency ratio (Canis familiaris [2]): 0.02
Increase in CBF (Cavia porcellus): <0.5 mL/min

COc1ccc(C2Sc3ccc(Cl)cc3N(CCN(C)C)C(=O)C2OC(C)=O)cc1.Cl (single isomer, unassigned; (+))
Half duration (Canis familiaris [1]): 29 min
Potency ratio (Canis familiaris [2]): 0.93
Increase in CBF (Cavia porcellus): >0.5 mL/min

COc1ccc(C2Sc3cc(Cl)ccc3N(CCN(C)C)C(=O)C2OC(=O)c2ccc([N+](=O)[O-])cc2)cc1 (centres undefined)
Half duration (Canis familiaris [1]): 75 min
Potency ratio (Canis familiaris [2]): 0.05
Increase in CBF (Cavia porcellus): >0.5 mL/min

COc1ccc(C2Sc3cc(Cl)ccc3N(CCN(C)C)C(=O)C2OC(C)=O)cc1.Cl (stereo in doubt; 2w)
Half duration (Canis familiaris [1]): 31 min
Potency ratio (Canis familiaris [2]): 0.01

Cc1ccc(C2Sc3cc(Cl)ccc3N(CCN(C)C)C(=O)C2OC(=O)c2ccc([N+](=O)[O-])cc2Cl)cc1 (centres undefined)
Half duration (Canis familiaris [1]): 156 min
Potency ratio (Canis familiaris [2]): 0.05
